The source of these data is ChEMBL document CHEMBL1123465, “Buspirone analogues. 2. Structure-activity relationships of aromatic imide derivatives” (J Med Chem, 1986).

Structures are written as SMILES. pIC50: −log10 of the molar value. Active and inactive are the calls of the source. The calls are words filed in the database; no cut-off is given here.

Test [1] deals with Rattus norvegicus. In words: Effective oral dose that conditioned avoidance response in rat. The class given is functional. A digest of the protocol:
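On day 10, trained rats (groups of 5-10) were given drug or vehicle by oral gavage and tested at the time of maximal activity. Responses over 30 min (11 trials at 3-min intervals) were pooled across dose levels to calculate the dose suppressing avoidance in 50% of animals (ED50).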

In the next test the target is D(2) dopamine receptor (Rattus norvegicus, UniProt P61169). In words: Binding affinity at Dopamine receptor D2 in rat corpus striatum by displacing [3H]-spiperone. Format: tissue-based. In a few lines:
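Washed membranes from male Sprague-Dawley rat corpora striata were preincubated 10 min at 37 °C in Hepes-KOH pH 7.4 buffer with NaCl, KCl, CaCl2, MgCl2, ascorbic acid and 10 μM pargyline. 20-50 μg protein was incubated with 100 pM [3H]spiperone for 15 min at 37 °C, in duplicate. Nonspecific binding was defined with 10 μM D-(+)-butaclamol. IC50 came from log-probit linear regression over 3-5 concentrations.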

Test [2] concerns Rattus norvegicus. The test can be described thus: Effective oral dose that produce reversal of trifluoperazine-induced catalepsy in rat. Format: functional.
For test [3], the species on record is Rattus norvegicus. In words: Maximum effective dose that causes vogel anticonflict effect when given through oral route; IA=Inactive. Format: functional, organism-based. In a few lines: (§1)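 Reverse day-night cycled rats were water deprived 24 h, bottle trained for 15 min, then deprived a further 23.5 h. Compound was given orally before testing, and licks were counted, with brief grid shocks after a set lick number. Activity meant more licking than controls (Student's t test, p < 0.05). Maximum dose examined was 20 mg/kg.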

Test [4] is filed under the species Rattus norvegicus. The test can be described thus: Maximum effective dose that causes vogel anticonflict effect when given through oral route. Format: functional. Particulars: read-out: MED. In a few lines: as §1
The species entered for test [5] is Rattus norvegicus. In words: Inhibition of dorsal raphe neuron firing. The class given is functional.
The species entered for test [6] is Rattus norvegicus. The test can be described thus: Inhibition of induced serotonin syndrome; IA=Inactive. The class given is functional, organism-based.
Test [7] relates to Rattus norvegicus. The test can be described thus: Induction of serotonin syndrome when given po.
In test [8] the test system is Rattus norvegicus. In words: Inhibition of dorsal raphe neuron firing when given iv. The class given is functional.

Chain of D(2) dopamine receptor (P61169 whole entry): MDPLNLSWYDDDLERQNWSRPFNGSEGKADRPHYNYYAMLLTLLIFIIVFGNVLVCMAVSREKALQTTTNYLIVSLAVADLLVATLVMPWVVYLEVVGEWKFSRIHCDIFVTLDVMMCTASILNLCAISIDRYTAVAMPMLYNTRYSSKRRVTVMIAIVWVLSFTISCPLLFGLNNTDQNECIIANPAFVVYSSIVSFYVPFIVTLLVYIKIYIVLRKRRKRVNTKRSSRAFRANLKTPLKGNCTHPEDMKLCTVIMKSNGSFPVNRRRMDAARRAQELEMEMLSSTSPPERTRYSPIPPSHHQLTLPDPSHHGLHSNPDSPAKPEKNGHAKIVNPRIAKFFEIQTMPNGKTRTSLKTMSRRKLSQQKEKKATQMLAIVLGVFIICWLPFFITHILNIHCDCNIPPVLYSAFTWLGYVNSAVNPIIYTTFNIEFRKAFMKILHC

On to `O=C1CC(c2ccccc2)(c2ccccc2)C(=O)N1CCCCN1CCN(c2nsc3ccccc23)CC1`, for which the ED50 with Rattus norvegicus [1] was above 100 mg/kg; with Rattus norvegicus [2], above 20 mg/kg. On D(2) dopamine receptor, this molecule showed a pIC50 of 6.64.
On to `CC1(c2ccc(F)cc2)CC(=O)N(CCN2CCN(c3ncccn3)CC2)C1=O` (stereo not given), for which the ED50 with Rattus norvegicus [1] is above 100 mg/kg; in the test on Rattus norvegicus [2], above 20 mg/kg. Also, on D(2) dopamine receptor, the pIC50 is below 6.00.
For `Cl.O=C1CC2(CCc3ccccc32)C(=O)N1CCCCN1CCN(c2ncccn2)CC1` (stereo not given), the ED50 in the test on Rattus norvegicus [1] was 54 mg/kg; with Rattus norvegicus [2] it was 11.5 mg/kg. Further, the MED result in the test listed under Rattus norvegicus [3] was “inactive”. The pIC50 on D(2) dopamine receptor is 5.89.
Regarding `Cc1ccc(S(=O)(=O)O)cc1.O=C1CC2(CCCc3ccccc32)C(=O)N1CCCCN1CCN(c2nsc3ccccc23)CC1` (stereo not given), the figures for the ED50 in the test on Rattus norvegicus [1] and in the test with Rattus norvegicus [2] were above 100 mg/kg and above 20 mg/kg, respectively.
For `O=C1c2c(Cl)c(Cl)c(Cl)c(Cl)c2C(=O)N1CCCCN1CCN(c2ncccn2)CC1`, the values for the ED50 in the test with Rattus norvegicus [1] and with Rattus norvegicus [2] were above 100 mg/kg and above 20 mg/kg, respectively. At D(2) dopamine receptor, this molecule gave a pIC50 below 6.00.
For `CC1(c2ccc(F)cc2)CC(=O)N(CCCCN2CCN(c3nsc4ccccc34)CC2)C1=O` (stereo not given), the values for the ED50 with Rattus norvegicus [1] and with Rattus norvegicus [2] were 100 mg/kg and above 20 mg/kg, respectively. For the same molecule, the pIC50 on D(2) dopamine receptor was 6.92.
For `CC1(c2ccc(F)cc2)CC(=O)N(CCCCN2CCN(c3ncccc3C#N)CC2)C1=O` (stereo not given), the ED50 came to 100 mg/kg with Rattus norvegicus [1] and 20 mg/kg in the test on Rattus norvegicus [2]. For the same molecule, the MED result in the test listed under Rattus norvegicus [3] was “inactive”. Also, the pIC50 at D(2) dopamine receptor was 6.15.
Turning to `Cl.O=C1CC2(CCc3ccccc3C2)C(=O)N1CCCCN1CCN(c2ncccn2)CC1` (stereo not given), the ED50 with Rattus norvegicus [1] was 58 mg/kg; in the test on Rattus norvegicus [2], 13 mg/kg. Besides, the pIC50 at D(2) dopamine receptor was 6.27. Further, the minimal effective dose in the test filed under Rattus norvegicus [4] was determined as 5 mg/kg.
As to `Cl.O=C1CC2(CCCC2)CC(=O)N1CCCCN1CCN(c2ncccn2)CC1` [BUSPIRONE HYDROCHLORIDE], the figures for the ED50 in the test filed under Rattus norvegicus [5] and in the test on Rattus norvegicus [2] were 0.01 mg/kg and 3.6 mg/kg, respectively. Also, the minimal effective dose in the test listed under Rattus norvegicus [4] was 1 mg/kg. Also, in the test filed under Rattus norvegicus [6], the ED50 result is “inactive”.
For the molecule `CC1(c2ccc(F)cc2)CC(=O)N(CCCN2CCN(c3ncccn3)CC2)C1=O` (stereo not given), the ED50 with Rattus norvegicus [1] was above 100 mg/kg; in the test on Rattus norvegicus [2], above 20 mg/kg. Also, the negative-log IC50 (pIC50) on D(2) dopamine receptor was below 6.00.
`CSc1nc(N2CCN(CCCCN3C(=O)c4ccccc4C3=O)CC2)ncc1F.Cl`: the values for the ED50 in the test on Rattus norvegicus [1] and in the test on Rattus norvegicus [2] were above 100 mg/kg and above 20 mg/kg, respectively. The pIC50 at D(2) dopamine receptor was below 6.00.
For the molecule `Cl.N#Cc1cccnc1N1CCN(CCCCN2C(=O)c3ccc([N+](=O)[O-])cc3C2=O)CC1`, the ED50 with Rattus norvegicus [1] is 78 mg/kg; with Rattus norvegicus [2], above 20 mg/kg. The pIC50 at D(2) dopamine receptor is below 6.00.
For `Cl.O=C1CC2(CCCc3ccccc32)C(=O)N1CCCCN1CCN(c2ncccn2)CC1` (stereo not given), the ED50 in the test with Rattus norvegicus [1] is 50 mg/kg; in the test with Rattus norvegicus [2], above 20 mg/kg. Moreover, the MED entry in the test filed under Rattus norvegicus [3] was “inactive”. Besides, the pIC50 at D(2) dopamine receptor was below 6.00.
With `CC1(c2ccccc2)CC(=O)N(CCCCN2CCN(c3ncccn3)CC2)C1=O.Cl` (stereo not given), the ED50 in the test on Rattus norvegicus [1] amounted to 60 mg/kg. Further, the pIC50 at D(2) dopamine receptor was below 6.00.
For the molecule `Cl.N#Cc1cccnc1N1CCN(CCCCN2C(=O)CC3(CCCc4ccccc43)C2=O)CC1` (stereo not given), the results for the ED50 in the test with Rattus norvegicus [1] and with Rattus norvegicus [2] were 100 mg/kg and above 20 mg/kg, respectively. For the same molecule, on D(2) dopamine receptor, the pIC50 is 6.51.
`CC1(c2ccc(F)cc2)CC(=O)N(CCCCN2CCN(c3ncccn3)CC2)C1=O` (stereo not given): the ED50 in the test on Rattus norvegicus [1] worked out at 56 mg/kg; with Rattus norvegicus [2], 11 mg/kg. Besides, the MED result in the test filed under Rattus norvegicus [3] was “inactive”. Also, on D(2) dopamine receptor, the pIC50 is below 6.00.
On to `O=C1c2ccccc2C(=O)N1CCCCN1CCN(c2ncccn2)CC1`, for which the ED50 with Rattus norvegicus [1] was 65 mg/kg; in the test on Rattus norvegicus [2], 20 mg/kg. The MED entry in the test filed under Rattus norvegicus [3] is “inactive”. In addition, at D(2) dopamine receptor, the pIC50 is below 6.00.
Turning to `CC1(C)CC(=O)N(CCCCN2CCN(c3ncccn3)CC2)C(=O)C1.Cl` [GEPIRONE HYDROCHLORIDE], the ED50 is 53 mg/kg in the test with Rattus norvegicus [1], 17.1 mg/kg in the test on Rattus norvegicus [7], 0.025 mg/kg in the test on Rattus norvegicus [8] and 6.5 mg/kg in the test on Rattus norvegicus [2]. In the test listed under Rattus norvegicus [4], the minimal effective dose came out at 1 mg/kg.
For the molecule `O=C1CC(c2ccccc2)(c2ccccc2)C(=O)N1CCCCN1CCN(c2ncccn2)CC1`, the ED50 is above 100 mg/kg in the test on Rattus norvegicus [1] and above 20 mg/kg with Rattus norvegicus [2]. For the same molecule, the negative-log IC50 (pIC50) at D(2) dopamine receptor was below 6.00. In addition, the minimal effective dose in the test filed under Rattus norvegicus [4] is 10 mg/kg.
`O=C1c2cc(Cl)c(Cl)cc2C(=O)N1CCCCN1CCN(c2ncccn2)CC1` came in with an ED50 in the test on Rattus norvegicus [1] above 100 mg/kg. The molecule also had a pIC50 at D(2) dopamine receptor below 6.00.
`N#Cc1cccnc1N1CCN(CCCCN2C(=O)CC(c3ccccc3)(c3ccccc3)C2=O)CC1`: the values for the ED50 with Rattus norvegicus [1] and with Rattus norvegicus [2] were above 100 mg/kg and above 20 mg/kg, respectively. This molecule gave a pIC50 on D(2) dopamine receptor below 6.00.
For `O=C1c2ccc([N+](=O)[O-])cc2C(=O)N1CCCCN1CCN(c2ncccn2)CC1`, the ED50 with Rattus norvegicus [1] was 75 mg/kg; in the test on Rattus norvegicus [2], above 20 mg/kg. The pIC50 on D(2) dopamine receptor is below 6.00.
With `Cl.O=C1C2CC=CCC2C(=O)N1CCCCN1CCN(c2ncccn2)CC1` (stereo not given), the ED50 in the test with Rattus norvegicus [1] is above 100 mg/kg. The molecule further gave a pIC50 at D(2) dopamine receptor below 6.00.

The ED50 is the midpoint of the dose-response relation. The pIC50 is the IC50 on a negative log10 scale, so that one unit is a factor of ten.
